Several values for one entry are separate records, joined by “and”; a condition that tells them apart may be missing. Equal entries are not always repeated. Entries after “also recorded” stand apart in the source; their conditions may differ. One block for each compound: values may come before it.
Tests used:
PvENT1 [1] = target: T1, PvENT1 (Plasmodium vivax, UniProt A5K8B0); assay: Inhibition of [3H]uridine uptake into PvENT1-expressing yeast; type: cell-based; conditions: for fold lower IC50 of PvENT1 than PfENT1: PvENT1 vs PfENT1
T1 sequence (A5K8B0 1-416): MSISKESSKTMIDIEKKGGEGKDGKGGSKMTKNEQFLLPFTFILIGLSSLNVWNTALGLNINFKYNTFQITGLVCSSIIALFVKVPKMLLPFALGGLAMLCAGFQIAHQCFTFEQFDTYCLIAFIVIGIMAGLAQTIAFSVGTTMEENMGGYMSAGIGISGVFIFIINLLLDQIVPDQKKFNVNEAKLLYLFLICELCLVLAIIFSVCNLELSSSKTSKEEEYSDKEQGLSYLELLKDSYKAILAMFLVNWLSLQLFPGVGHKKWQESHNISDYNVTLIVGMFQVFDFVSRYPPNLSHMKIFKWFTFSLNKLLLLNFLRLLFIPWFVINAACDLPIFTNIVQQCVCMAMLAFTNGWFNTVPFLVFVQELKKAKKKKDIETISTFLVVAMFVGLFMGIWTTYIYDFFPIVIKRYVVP

PvENT1 [2] = target: T1, PvENT1; assay: Inhibition of [3H]adenosine uptake into PvENT1-expressing yeast; type: cell-based
[3] = tested on: PvENT1-expressing purine auxotrophic yeast; assay: Growth of PvENT1-expressing purine auxotrophic yeast with a sole purine source; type: cell-based; conditions: Saccharomyces cerevisiae, read-out: growth EC50
Procedure, shortened: (§1)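 Yeast strain was MATa his3Δ1 leu2Δ0 met15Δ0 ura3Δ0 fui1Δ::KanMX4 ade2Δ::hphNT1 carrying pCM189 (empty or PvENT1). Cells grown to mid-log in SDM-adenine were washed three times in water, diluted to 4 × 10^6 cells/mL, and added 1:1 to adenine or adenosine serially diluted in 2× purine-free SDM.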

[4] = tested on: empty vector (EV) purine auxotrophic yeast; assay: Growth of empty vector; type: cell-based, Saccharomyces cerevisiae
Procedure, shortened: as §1

PfENT1 = conditions: read-out: PfENT1 IC50; ref Riegelhaupt et al., 2010a; cited from earlier work
hENT1 = conditions: ref Griffiths et al., 1997, Baldwin et al., 2004, cited from earlier work
[5] = IC50 for inhibition of [^3H]Adenosine by indicated pyrimidine, 50 nM [3H]adenosine, 15 min, PvENT1-expressing yeast, mean ± SD
[6] = [^3H]Adenosine uptake inhibition IC50, hENT1 inhibitors and toxic purine analogs, 50 nM [3H]adenosine, concentrations up to 20 mM, mean ± SD, n = 3
[7] = IC50 for inhibition of [^3H]Uridine by indicated purine, 250 nM [3H]uridine, 15 min, PvENT1-expressing yeast, mean ± SD
[8] = IC50 for inhibition of [^3H]substrate uptake by the indicated purine, WT, Table 4, WT PvENT1, radiolabel [3H]adenosine (#)
[9] = hENT1 inhibitors and toxic purine analogs, 50 nM [3H]adenosine, concentrations up to 20 mM, mean ± SD, n = 3
[10] = read-out: [^3H]Adenosine uptake inhibition IC50, hENT1 inhibitors and toxic purine analogs, 50 nM [3H]adenosine, concentrations up to 20 mM, mean ± SD, n = 3

IC50 (PvENT1 [1]; [7]): 142 ± 34 µM
IC50 (PvENT1 [1]; IC50 for inhibition of [^3H]substrate uptake by the indicated purine, WT, Table 4, WT PvENT1, radiolabel [3H]uridine): 167 ± 52 µM
fold lower IC50 of PvENT1 than PfENT1 (PvENT1 [1]): 4–5 fold
Compound: Nc1ncnc2c1ncn2[C@@H]1O[C@H](CO)[C@@H](O)[C@H]1O [Adenosine]
EC50 [3]: 394 ± 85 µM
growth EC50 ([4]; EV yeast, liquid media, sole purine source): failed to grow
IC50 (PfENT1): ~650 µM

IC50 (PvENT1 [2]; [5]): 6140 ± 1030 µM
effect on radiolabel uptake into PvENT1-expressing yeast (in words) (PvENT1 [2]; [3H]adenosine uptake for pyrimidines): slight inhibition
Compound: Nc1cc[nH]c(=O)n1 [Cytosine]

IC50 (PvENT1 [1]; [7]): 3.8 ± 1.4 µM
IC50 (PvENT1 [2]; [8]): 5 ± 4 µM
Compound: OC[C@H]1O[C@@H](n2cnc3c(O)ncnc32)[C@H](O)[C@@H]1O [Inosine]

IC50 (PvENT1 [2]; [5]): 3390 ± 1170 µM
Compound: O=c1cc[nH]c(=O)[nH]1 [Uracil]

IC50 (PvENT1 [2]; [5]): 1730 ± 809 µM
Compound: O=c1ccn([C@@H]2O[C@H](CO)[C@@H](O)[C@H]2O)c(=O)[nH]1 [Uridine]

IC50 (PvENT1 [1]; [7]): 4310 ± 2870 µM
Compound: O=c1[nH]c(=O)c2ncn([C@@H]3O[C@H](CO)[C@@H](O)[C@H]3O)c2[nH]1 [Xanthosine]

Second part, the compound before the results:

Compound: Nc1nc2c(ncn2[C@H]2C[C@H](O)[C@@H](CO)O2)c(=O)[nH]1 [2-deoxyguanosine]
IC50 (PvENT1 [1]; read-out: IC50 for inhibition of [^3H]Uridine by indicated purine, 250 nM [3H]uridine, 15 min, PvENT1-expressing yeast, mean ± SD): 20.5 ± 4.8 µM

Compound: O=c1[nH]c(=O)n([C@@H]2O[C@H](CO)[C@@H](O)[C@H]2O)cc1F [5-Fluorouridine (5-FUrd), 5-Fluorouridine]
IC50 (PvENT1 [2]; [5]): 1770 ± 302 µM
IC50 (PvENT1 [2]; IC50 for inhibition of [^3H]adenosine uptake, 50 nM [3H]adenosine): 1700 µM

Compound: Sc1ncnc2nc[nH]c12 [6-mercaptopurine]
IC50 (PvENT1 [2]; [6]): 160 µM and 158 µM

Compound: Nc1ncnc2[nH]cnc12 [Adenine]
EC50 [3]: 27 ± 2 µM
IC50 (PvENT1 [1]; [7]): 1430 ± 736 µM
IC50 of nucleobase relative to the corresponding nucleoside (PvENT1 [1]; PvENT1-expressing yeast): one order of magnitude higher
EC50 ([4]; Saccharomyces cerevisiae, read-out: growth EC50): 39 ± 2 µM

Compound: OCCN(CCO)c1nc(N2CCCCC2)c2nc(N(CCO)CCO)nc(N3CCCCC3)c2n1 [Dipyridamole, dipyridamole]
concentration range inhibiting hENT1 (hENT1): 5 to 20 nM
PvENT1 IC50 relative to hENT1 (PvENT1 [2]; PvENT1 vs human ENT1): 1000 fold
IC50 (PvENT1 [2]; [6]): ~40 µM and 40 µM

Compound: Nc1nc2nc[nH]c2c(=O)[nH]1 [Guanine]
IC50 (PvENT1 [1]; [7]): 6340 ± 2950 µM

Compound: Nc1nc2c(ncn2[C@@H]2O[C@H](CO)[C@@H](O)[C@H]2O)c(=O)[nH]1 [Guanosine]
IC50 (PvENT1 [1]; [7]): 14.9 ± 1.4 µM

Compound: O=c1[nH]cnc2nc[nH]c12 [Hypoxanthine]
IC50 (PvENT1 [1]; [7]): 99 ± 30 µM
fold lower IC50 of PvENT1 than PfENT1 (PvENT1 [1]): 4–5 fold
IC50 (PfENT1): ~480 µM
IC50 (PvENT1 [2]; [8]): 141 ± 24 µM

Compound: O=[N+]([O-])c1ccc(CSc2ncnc3c2ncn3C2OC(CO)C(O)C2O)cc1 (stereo not drawn) [NBMPR, 4-nitrobenzylthioinosine]
concentrations inhibiting hENT1 (hENT1; in words): sub-nanomolar
[^3H]Adenosine uptake inhibition IC50 (PvENT1 [2]; [9]): did not inhibit; also recorded: not sensitive
[^3H]Adenosine uptake inhibition IC50 (PvENT1 [2]; hENT1 inhibitors and toxic purine analogs, 50 nM [3H]adenosine, concentrations up to 20 mM, mean ± SD, n = 3, listed as 4-nitrobenzylthioinosine (NBMPR)): no effect
IC50 (PvENT1 [2]; [10]): > 20000 µM

Compound: Cc1cn([C@H]2C[C@H](O)[C@@H](CO)O2)c(=O)[nH]c1=O [Thymidine]
IC50 (PvENT1 [2]; [5]): 183 ± 53 µM

Compound: Cc1c[nH]c(=O)[nH]c1=O [Thymine]
IC50 (PvENT1 [2]; [5]): 564 ± 145 µM

Compound: Nc1ncnc2c1ccn2[C@@H]1O[C@H](CO)[C@@H](O)[C@H]1O [Tubercidin, tubercidin (7-deaza-adenosine)]
[^3H]Adenosine uptake inhibition IC50 (PvENT1 [2]; [9]): failed to inhibit
IC50 (PvENT1 [2]; [10]): > 20000 µM

Compound: O=c1[nH]c(=O)c2[nH]cnc2[nH]1 [Xanthine]
IC50 (PvENT1 [1]; [7]): 2550 ± 189 µM
